From the RNAGym collection of RNA variant scans (doi:10.1126/science.aae0568) come the findings set out here.

Variants at the floor of the assay were thinned out.

The chains are these.
B1: tRNA (parent)
chain: GUUCCGUUGGCGUAAUGGUAACGCGUCUCCCUCCUAAGGAGAAGACUGCGGGUUCGAGUCCCGUACGGAACG

In this data set the parent is B1. In words: yeast fitness relative to wild type (ratio to wild type); higher = fitter; tRNA-Arg(CCU), competitive growth, 37 C, YPD. The essentials: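 Genotype frequency changes were the basis for Darwinian fitness relative to wild type. The frequencies came from 100-nucleotide paired-end sequencing of gene amplicons from the start population and each end population of pooled yeast strains with tRNA-Arg(CCU) gene variants at the native locus. Competition ran in YPD at 37°C for 24 hours in six replicates, genotypes needed ≥ 100 starting reads, and estimates < 0.5 were set to 0.5.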
Regarding GCUCCGUUGGCGUAAUGGCAACGCGUCUCCCUCCUAAGGAGAAGACUGCGGGUUCGAGUCCCGUACGGAACG [U2C U19C], the yeast fitness was 0.897.
For the variant GCUCCGUUGGCGUAAUGGGAACGCGUCUCCCUCCUAAGGAGAAGACUGCGGGUUCGAGUCCCGUACGGAACG [U2C U19G], the yeast fitness came to 0.867.
For the variant GCUCCGUUGGCGUAAUGGCAACGCGUCUCCCUCCUAAGGAGAAGCCUGCGGGUUUGAGUCCCGUACGGAACG [U2C U19C A45C C55U], the yeast fitness is at most 0.5.
As for GCUCCGUUGGCGCAAUGGUGACGCGUCCCCCUCCUAAGGGGAAGACUGCGGGUUCGAGUCCCGUACGGAACG [U2C U13C A20G U28C A40G], the yeast fitness was found to be 0.679.
As for GCUCCGUUGGCGUAAUGGUAACGCGUCCCCCUCUUAAGGAGAAGACUGCGGGUUCGAGUCCCGAUCGGAACG [U2C U28C C34U U64A A65U], the yeast fitness was 0.735.
Regarding GCUCCGUUGGCGUAAUGGUAACGCGGCUCCCUCCUAACGAGAAGACUGCGGGUUCGAGUCCCGUACGGAACG [U2C U26G G38C], the yeast fitness was at most 0.5.
To GCUCCGUUGGCGAAAUGGUAACGCGUGUCCCUACUAAGGAGAAGACUACGCGUUCGAGUCCCGUACGGAACG [U2C U13A C27G C33A G48A G51C] belongs at most 0.5.
As to GCUCCGUUGGCGUAAUGGUAACGCGUCACCCUCCUAAGGAGAAGACUGCGGGUCCGAGUCCCGUACGGAACG [U2C U28A U54C], the yeast fitness is 0.543.
With GCUCCGUUGGCGAAAUGGUAACGCGUCUCCCUCCUAAGCAGAAGACUGCGGGUUCGAGUGCCGUACGGAUCG [U2C U13A G39C C60G A70U], the yeast fitness came to 0.537.
For the variant GCUCCGUGGGCGUAAUGGUAACGCGUCUCCGUCCUAAGGAGCAGACUGCGGGUUCAAGUCGCGUACGGAACG [U2C U8G C31G A42C G56A C61G], the yeast fitness stood at 0.507.
GCUCCGUUGGCGUAAUGGUAACGCGUCUCCCUCCAAAGGAGAAGACAGUGGGUUUGAGUCCCGUAUGGAACG [U2C U35A U47A C49U C55U C66U]: the yeast fitness is at most 0.5.
GCUCCGUCGGCGUAAUGGUAACCCGUCUCCGUUCUAAGGAGGAGACUGCGGCUUCGACUCCCGUACGGAACG [U2C U8C G23C C31G C33U A42G G52C G58C]: the yeast fitness is at most 0.5.
As to GCUCCGUUGGCGUAACGGUAACGCGUCUCCCUCCUGAGGAGAAGACUGCGGGUUCGAGUCCCGUACGGAACG [U2C U16C A36G], the yeast fitness is at most 0.5.
As for GCUCCGUUGGCGUAAUGGCAACGCGUCUCCCUCCUAAGGAGAAGACUGCGGGUUCGAGUCCCGUACGGCACG [U2C U19C A69C], the yeast fitness is 0.708.
To GCUCCGUUGGCGCAAUGGUAAGGUGUCUCCCUCCUAAGGAGAAGACUGCGGGUUCGAGUCACGUACGGAACG [U2C U13C C22G C24U C61A] belongs at most 0.5; to GCUCCGUGGGCGUAAUGGUAACGCGUCUCCCGCCAAAGGAGAAGACUGCGGGUUUGAAUCCCGUACGGAACG [U2C U8G U32G U35A C55U G58A], at most 0.5.
Regarding GCUCCGUUGGCGCAAUGGUAACGCGUAUCCCUCCUAAGGAGAAGACUGCGGGUUCGACUCCCCUACGGAACG [U2C U13C C27A G58C G63C], the yeast fitness is at most 0.5.
GCUCCGUUGGCGUAAUGGUAACGCGUCUCCCUCCUAAGGAGAAGACCGCGGGUUCGAGUCCCGUACGGAUCG [U2C U47C A70U]: the yeast fitness turned out to be 0.808.
Consider GCUCCGUUGGCGUAAUGGUAACGCGUCACCCUCCUAAGGAGAAGACUGCGGGUUCGAGUCCCGUACGGAGCG [U2C U28A A70G], for which the yeast fitness is at most 0.5.
To GCUCCGUUGGCGUAAUGGCAACGCGUCUCCCUCCUAGGGAGAAGACUGAGGGUUCGAGUCCCGUACGGCACG [U2C U19C A37G C49A A69C] belongs at most 0.5.
Regarding GCUCCGUUGGCGUAAGGGUAACGCGUCUCCCUCCUAAGGAGAAGACUGCGGGUUCGAGUCCCGUAAGGAACG [U2C U16G C66A], the yeast fitness is at most 0.5.
For GCUCCGUGGGCGUAAUGGUGACGCGUCUCCCGCCAAAGGAGAAGACUGCGGGUUCGAGUCCCGUACGGAACG [U2C U8G A20G U32G U35A], the yeast fitness is at most 0.5.
As for GCUCCGUUGGCGUAAUGGUAACGCGUCUCCCGCUUAAGGAGAAGACUGCGGGUUCGGGUCCCGUACGGAACG [U2C U32G C34U A57G], the yeast fitness is at most 0.5.
To GCUCCGUUGGCGUAAUGGUAACGCGUCUCCCCCCUAAGGCGAAGACUACGGGUUCGAGUCCCGUACGGAACG [U2C U32C A40C G48A] belongs 0.551; to GCUCCGUUGGCGUAACGGUAACGCGUGUCCCUCCUAAGGAGAAGACUGCGGGUUCGAGUCCCGUACGGAACG [U2C U16C C27G], 0.669; to GCUCCGUCGGCGUAAUGGUAACGCGUCUCCCUCCUAAGGAGCAGACUGCGGGUUCGAGUCCCGUACGGAACG [U2C U8C A42C], 0.676.
Turning to GCUCCGUUGGCGUAAUGGUAACGCGGCUCCCUCCUAAGGAGAAGACUGCGGGUUCGAGUCCCGUGCGGAACG [U2C U26G A65G], the yeast fitness came out at 0.712.
On to GCUCCGUUGGCGUAAUGGUAACGCGUCUCCCUCCUAAGGAGAAGACCGCGGGUUCGAGUCCCGUACGGAACG [U2C U47C], for which the yeast fitness is 0.977.
To GCUCCGUUGGCGUAAUGGUAACGCGUCUCCCUCCUAAGGAGAAGACGGCGGGUUCGAGUCCCGUACGGAACG [U2C U47G] belongs 0.626.
GCUCCGUUGGCGUAAUGGCAACGCGUCUCCCUCCUAAGGAGAAGACUGUGGGUUCGCGUCCCGUACGGAACG [U2C U19C C49U A57C]: the yeast fitness was at most 0.5.
For the variant GCUCCGUUGGCGUAAUGGUAACGCGUCUCCCCCCUAAGGAGAAGACUGCGGGUUCGAGUCCCGUACGGAACG [U2C U32C], the yeast fitness was 0.973.
GCUCCGUUGGCGUAAUGGUAACGCGUCUCCCUCCGAAGGCGAAGACUGCGGGUUCGAGUCCGGUAGGGAACG [U2C U35G A40C C62G C66G]: the yeast fitness is at most 0.5.
For GCUCCGUUGGCGUAAUGGCAACGCGUCUCCCUCCUAGGGAGAAGACUGCGGGUUCGAGUCCCGUACGGAACG [U2C U19C A37G], the yeast fitness was at most 0.5.
To GCUCCGUUGGCGUAAUGGUAACGCGUCUCCCUCCCAAGGAGAAGACCGCGGGUUCGAGUCCCGUACGGAACG [U2C U35C U47C] belongs 0.788.
In the case of GCUCCGUUGGCGUAAUGGUAACGCGCCUCCCUCCUAAGGAGAAGACUACGGGUUCGAGUCCCGUACGGAACG [U2C U26C G48A], the yeast fitness turned out to be 0.663.
For GCUCCGUUGGCGUAAUGGGAACGCGUCUCCCUCCUAAGGAGAAGACUGCGGGUUCGAGUCCCGUACGAAACG [U2C U19G G68A] the value was 0.559; for GCUCCGUUGGCGUAAUGGUAACGCGUCCCCCUCCUAAGGAGAAGACUGCGGGUUAGAGUCCCGUACGGAACG [U2C U28C C55A], at most 0.5; for GCUCCGUUGGCGUAAAGGUAACGCGUCUCCCUCCUAAGGAGAAGACUGCGGGUUCGAGUCCCGUACGGAACG [U2C U16A], 0.971.
